Assay outcomes (PubChem)
Diaphorase inh: counter-screen for diaphorase-based assays: diaphorase inhibitors and chemical oxidizers. diaphorase resazurin-to-resorufin fluorescence, NADH, 16 min; bacterial (C. kluyveri) enzyme, not human. inhibition, % at 20 µM. hit rate 0.69% among 190,000. AID 1217;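 active = primary screen inhibition at 20 µM above a set limit, cut at about 50% in these data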;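 note: plate controls were DMSO with full reaction for no effect and wells lacking NADH for full effect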
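Test system: bacterial diaphorase enzyme (C. kluyveri); Quantity: 0.14 U/mL diaphorase, enzyme working solution; Times: reaction incubation of 16 min at room temperature; Measured by: fluorescence of resorufin formed from resazurin, Ex 544/Em 590 nm; Benchmarks: positive control minus NADH, DMSO neutral control.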
PMI activator: activators of human phosphomannose isomerase | P34949 | purified human PMI, coupled resazurin fluorescence, 20 min; hits give high values; 1 = vehicle control, 0 substrate-free wells | activation factor at 20 µM | hit rate 0.005% among 190,000 | AID 1214;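 active = activation factor of 2 or more at 20 µM, relative to plate controls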
Target sequence (P34949 whole entry, looked up): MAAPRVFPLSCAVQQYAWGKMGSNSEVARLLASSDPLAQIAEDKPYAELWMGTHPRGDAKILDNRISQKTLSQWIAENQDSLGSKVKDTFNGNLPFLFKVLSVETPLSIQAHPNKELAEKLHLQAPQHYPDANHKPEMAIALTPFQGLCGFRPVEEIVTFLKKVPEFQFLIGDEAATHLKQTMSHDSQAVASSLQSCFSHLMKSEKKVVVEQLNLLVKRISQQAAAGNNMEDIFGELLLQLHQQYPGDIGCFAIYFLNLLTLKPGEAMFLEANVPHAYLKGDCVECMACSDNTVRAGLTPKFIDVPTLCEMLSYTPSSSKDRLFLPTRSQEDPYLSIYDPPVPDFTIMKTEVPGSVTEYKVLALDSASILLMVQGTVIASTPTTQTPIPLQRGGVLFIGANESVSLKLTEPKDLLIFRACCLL
G6PDH counter: counter-screen for G6PDH assay hits: L. mesenteroides G6PDH inhibition | Purified L. mesenteroides G6PDH, diaphorase/resazurin coupled fluorescence, 45 min | inhibition, % at 5 µM | hit rate 0.12% among 200,000 | AID 1020; in the data active = inhibition above about 50%
PMI act hi M6P: PMI (human) activation, high substrate | coupled PMI enzyme assay, resazurin fluorescence, 20 min; hits give high values; 1 = untreated enzyme, 0 = substrate-free blank | P34949 | activation factor at 20 µM | hit rate 0.34% among 190,000 | AID 1216;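 active = activation factor of 2 or more at 20 µM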
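Test system: human PMI in coupled enzyme assay; Input: PMI at 15 ng/mL final; Medium: HEPES buffer, pH 7.4; Schedule: 20 min incubation at room temperature; Technique: resorufin fluorescence at Ex 544/Em 590 nm; Compound: 20 µM single dose; Probe or stimulus: Near-saturating mannose-6-phosphate, 1.0 mM.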
Diaphorase act: activates diaphorase or chemically reduces, flagging diaphorase assay artifacts. AID 1229. hit rate 0.005% among 190,000. Diaphorase/resazurin coupled assay, resorufin fluorescence, 16 min; hits give high values; 1 = vehicle wells, 0 = NADH-free wells. activation factor at 20 µM;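 active = diaphorase activity raised at least twofold by the compound at 20 µM; inactive = activation factor below 2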
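Material: Purified diaphorase enzyme from Clostridium kluyveri | Buffer or medium: 50 mM HEPES pH 7.4 with 4.542 mM MgCl2, 0.005% Tween 20 | Times: 16 min enzyme reaction, ambient temperature | Signal: Red resorufin fluorescence at 544/590 nm excitation/emission | Measure: Increased resorufin signal from activators or reducing compounds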
The depositor's hits bear a star; . = not tested or not shown. Sampled rows, rich in hits. Any-hit rate of the full collection: about 1.1%.

SMILES | Diaphorase inh | PMI activator | G6PDH counter | PMI act hi M6P | Diaphorase act
O=C(Nc1ccccn1)N1CCOCC1 | 3 | 1.1 | 7 | 1.1 | 1
C/C(=N/Nc1ccc(C)cc1)C1(C)N(O)C(C)(C)C(c2ccco2)=[N+]1[O-] (stereo not drawn) | 5 | 1.9 | 8 | 2.7* | 0.9
O=C1c2ccccc2C(=O)N1/N=C/c1ccc(O)c(O)c1 | 52* | 0.6 | 12 | 0.9 | 0.5
Cc1c(N=Nc2c(-c3ccc([N+](=O)[O-])cc3)[nH]n(C(N)=S)c2=O)cccc1[N+](=O)[O-] | 54* | 1 | 6 | 1 | 0.5
Cc1cc(C)cc(NC(=S)Nc2cccc3cnccc23)c1 | 34 | 0.3 | 36 | 0.4 | 0.7
Cc1cccc(NC(=S)NC(C)C(c2ccccc2)N2CCN(C)CC2)c1C (stereo not drawn) | -21 | 1.1 | 6 | 1 | 1.2
O=C(CSc1ccc2nnc(-c3ccc(F)cc3)n2n1)N1CCCc2ccccc21 | 59* | 0.9 | -1 | 1.1 | 0.4
COCCOC(=O)C1=C(C)NC2=C(C(=O)CCC2)C1c1cc2c(cc1Br)OCO2 (stereo not drawn) | 9 | 1 | 11 | 1 | 0.9
CC(/C=C/C=C/c1ccccc1)=N\NC(=O)c1cccnc1 | 19 | 1.6 | 5 | 2.1* | 0.8
C#Cc1ccc([C@H]2C=C(C(=O)N3CCN(Cc4ccc5c(c4)OCO5)CC3)O[C@@H](OCC)[C@@H]2CCCO)cc1 | 55* | 0.9 | 7 | 0.9 | 0.4
CCOC(=O)C1CC=C(Cl)CC1C(=O)Nc1nccs1 (stereo not drawn) | 13 | 0.9 | 1 | 0.8 | 0.9
O=C1c2cccc3c(N4CCCCC4)ccc(c23)C(=O)N1c1ccccn1 | 52* | 0.9 | 4 | 0.9 | 0.5
O=C(COc1cccc(Cl)c1)N/N=C\c1cc2ccccc2nc1Cl | 2 | 1.1 | 1 | 1 | 1
COc1cc(/C=N/NC(=O)COc2ccccc2C)ccc1OC(=O)c1cccs1 | 22 | 0.9 | 3 | 0.9 | 0.8
CCOc1cc(C(=O)Nc2ccc(NC(C)=O)cc2)ccc1OCC(=O)N1CCCCC1 | 13 | 0.8 | 8 | 0.9 | 0.9
Cc1ccc2cc(C(c3nnnn3CC3CCCO3)N3CCc4ccccc4C3)c(=O)[nH]c2c1 (stereo not drawn) | 54* | 1 | -2 | 1.4 | 0.5
O=C(Nc1cccn(Cc2cccc(F)c2)c1=O)NC1CCCCC1 | 50* | 0.9 | 15 | 0.7 | 0.5
CC(=O)Nc1ccccc1OCC(=O)NCCc1ccc(Cl)cc1Cl | -3 | 1 | -8 | 1.1 | 1
CCc1cccc(NC(=O)CS(=O)Cc2nc(-c3ccc(C)cc3)oc2C)c1 (stereo not drawn) | 21 | 0.9 | 10 | 0.9 | 0.8
O=C(Nc1ccc2nc(-c3ccccn3)c(-c3ccccn3)nc2c1)N1CCOCC1 | 58* | 0.7 | 25 | 0.4 | 0.4
O=C1CN(c2nc(-c3cccs3)nc3sc4c(c23)CCCC4)CCN1 | 34 | 1.5 | 0 | 2.2* | 0.7
O=C(NC1CCCc2ccccc21)C12CC3CC(CC(O)(C3)C1)C2 (stereo not drawn) | 3 | 1 | 4 | 0.9 | 1
CCOC(=O)C(C)On1c(-c2ccccc2)nc2ccc([N+](=O)[O-])cc21 (stereo not drawn) | 20 | 1.6 | 15 | 2* | 0.8
COc1ccc(C(=O)CSc2nc(C)cc(=O)[nH]2)cc1 | 7 | 1.1 | -16 | 1.2 | 0.9
Cc1ccc(-c2nn3cnnc3c3ccccc23)cc1C | 3 | 1.1 | 4 | 1.1 | 1
SMILES | Diaphorase inh | PMI activator | G6PDH counter | PMI act hi M6P | Diaphorase act
O=C(/C(=N/N=C/c1ccc(O)c(O)c1O)c1ccccc1)c1ccccc1 | 62* | 0.4 | 20 | 0.7 | 0.4
CS(=O)(=O)c1sc2nc(-c3cccs3)cc(-c3ccccc3)c2c1N | 17 | 1.6 | -2 | 2.2* | 0.8
On1c2c(c3c4nonc4ccc31)CCCC2 | 56* | 0.5 | 47 | 0.4 | 0.4
Cc1cccc(/C=N/Nc2cc(N3CCOCC3)nc(N3CCOCC3)n2)c1 | 72* | 0.2 | 30 | 0.3 | 0.3
CCCNC(=O)c1c(N)n(-c2ccc3c(c2)OCO3)c2nc3ccccc3nc12 | 16 | 0.9 | 7 | 0.6 | 0.8
COc1ccc(C(=O)Oc2cccc(/C=N/NC(N)=S)c2)cc1 | 12 | 1.1 | -1 | 1 | 0.9
Cn1c(Cc2ccccc2)nnc1SCc1cc(=O)n2ccsc2n1 | 4 | 1.1 | 14 | 1.1 | 1
COc1ccc(-c2cc(CNC(=O)CN(C)Cc3ccccc3)on2)cc1 | 17 | 0.9 | 3 | 1 | 0.8
c1ccc2c(c1)OCCOCCOCCOCCOCCOc1ccccc1OCCOCCOCCO2 | 6 | 1.1 | -6 | 1.1 | 0.9
COc1ccc(Br)cc1C(=O)Nc1ccc(O)cc1 | 13 | 0.9 | 15 | 0.9 | 0.9
O=C1CC(c2ccco2)Sc2nc3ccccc3n21 (stereo not drawn) | 51* | 0.6 | 12 | 0.6 | 0.5
O=C(C[n+]1ccc(-c2nnc3n2CCC3)cc1)c1ccc(Cl)cc1 | 11 | 1.2 | 3 | 1.2 | 0.9
CC1=C(C#N)C(=O)NC(=O)/C1=C\c1ccc(-c2cc(C)c(C)cc2[N+](=O)[O-])o1 | 61* | 1 | 28 | 0.5 | 0.4
c1ccc2sc(N3CCN(Cc4nnnn4CC4CCCO4)CC3)nc2c1 (stereo not drawn) | 2 | 1.1 | 2 | 1.1 | 1
Cc1c(C(=O)Nc2ccccc2-c2ccccc2)cccc1[N+](=O)[O-] | 20 | 0.9 | 9 | 1 | 0.8
Cc1ccc(N/N=C/c2ccc(N3CCOCC3)cc2)cc1C | 13 | 1.2 | 4 | 2* | 0.9
OCC(CO)(CO)N=Cc1c(O)ccc2ccccc12 | 57* | 0.6 | 34 | 0.3 | 0.4
O=C(NC1CCCCCCC1)c1c(O)c2ccccc2[nH]c1=O | -13 | 1 | 11 | 1.1 | 1.1
Cc1ccc2nsnc2c1NC(=O)COc1ccccc1F | 17 | 1 | 8 | 1 | 0.8
CCn1c(SCC(=O)c2ccc(O)c(O)c2)nnc1-c1ccc(C)cc1 | 56* | 0.6 | 0 | 0.9 | 0.4
O=C1CC(=O)N(Cc2ccco2)C(=S)N1 | 68* | 1.3 | 4 | 1.5 | 0.3
Cc1cccc(C)c1NC(=O)COC(=O)c1c2c(nc3ccccc13)/C(=C\c1ccc3c(c1)OCO3)CCC2 | 70* | 0.9 | 4 | 0.8 | 0.3
C=CCSC1=N/C(=C\c2ccc3c(c2)OCO3)C(=O)S1 | 6 | 1 | 10 | 0.9 | 0.9
CSc1n[nH]c2nc3c(c(=O)n12)C1(CCCC1)Cc1ccccc1-3 | 8 | 1.6 | -3 | 2.2* | 0.9
COc1ccc(-n2c3c(cc(C(=O)NNc4ccccc4)c2=O)C(=O)CC(C)(C)C3)cc1 | 13 | 1.7 | 7 | 2.1* | 0.9
CC(C)N1CCN(Cc2ccc3c(c2)Cc2ccccc2-3)CC1CCO (stereo not drawn) | . | . | 18 | . | .
Cc1ccc(NC(=S)Nc2ccc3nc(-c4ccccn4)c(-c4ccccn4)nc3c2)cc1C | 75* | 0.2 | 60* | 0.4 | 0.3
CC(C)S(=O)(=O)C1=NSC2=NC(=O)/C(=C\c3ccc(-c4ccccc4)o3)C(=N)N21 | 24 | 1.2 | -5 | 1.1 | 0.8
